Test results from ChEMBL document CHEMBL1131232, “New azole antifungals. 3. Synthesis and antifungal activity of 3-substituted-4(3H)-quinazolinones” (J Med Chem, 1998).
Values after ≈ are worked out from the molar mass of the structure shown.

Experiments:
Type in all cases: functional
[1] = In vitro antifungal activity against 6 filamentous fungi; conditions: read-out: MIC
Method in brief: (§1)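 Agar dilution on Kimmig's agar with 0.5% glycerol, using ATCC strains or clinical isolates. Drug stocks were 800 μg/mL in 50% ethanol, tested as 2-fold dilutions from 80 to 0.03 μg/mL. Inocula were 10⁵ cfu/mL. […] Geometric means took >80 as 160 and ≤0.03 as 0.03.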

[2] = In vitro for antifungal activity against 10 yeasts; conditions: read-out: MIC; method in brief: as §1
Candida albicans [3] = assay: In vivo antifungal activity against murine candidosis model after peroral administration with 1 mg/kg at various time intervals. (percent protection for 100% mortality with fluconazole-treated group.); conditions: route oral
Method in brief: (§2)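 Groups of 10 male mice were infected iv with 0.2 mL of C. albicans at 2 to 8×10^7 cfu/mL. Drug was given orally as a suspension in 1% Tween + 0.2% carboxymethylcellulose at 1, 4 and 24 h post-infection; controls got vehicle only. Survival was scored on days 3, 5, 7 and 9. Read-out was % survival on the day all untreated controls died, or on the day all mice given fluconazole at the same dose died.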

Candida albicans [4] = assay: In vivo antifungal activity against murine candidosis model after peroral administration with 1 mg/kg at various time intervals. (percent protection for 100% mortality with untreated group); conditions: route oral; method in brief: as §2
Candida albicans [5] = assay: In vivo antifungal activity against murine candidosis model after peroral administration with 2.5 mg/kg at various time intervals. (percent protection for 100% mortality with untreated group); conditions: route oral; method in brief: as §2
Candida albicans [6] = assay: In vivo antifungal activity against murine candidosis model after peroral administration with 2.5 mg/kg at various time intervals. (percent protection for 100% mortality with fluconazole-treated group.); conditions: route oral; method in brief: as §2
Candida albicans [7] = assay: In vivo antifungal activity against murine candidosis model after peroral administration with 0.5 mg/kg at various time intervals. (percent protection for 100% mortality with untreated group); conditions: route oral; method in brief: as §2
Candida albicans [8] = assay: In vivo antifungal activity against murine candidosis model after peroral administration with 0.5 mg/kg at various time intervals. (percent protection for 100% mortality with fluconazole-treated group.); conditions: route oral; method in brief: as §2

SMILES	MIC [1]	MIC [2]	Protection (Candida albicans [3])	Protection (Candida albicans [4])	Protection (Candida albicans [5])	Protection (Candida albicans [6])	Protection (Candida albicans [7])	Protection (Candida albicans [8])
C[C@@H](n1cnc2cc(C(N)=O)ccc2c1=O)[C@](O)(Cn1cncn1)c1ccc(F)cc1F	> 80 µg/mL	25 µg/mL (≈ 56.8 µM)						
Cc1cccc2ncn([C@H](C)[C@](O)(Cn3cncn3)c3ccc(F)cc3F)c(=O)c12	40 µg/mL (≈ 97.2 µM)	2.6 µg/mL (≈ 6.32 µM)	0%	0%				
C[C@@H](NC(=O)c1ccc(Cl)cc1NC=O)[C@](O)(Cn1cncn1)c1ccc(F)cc1F	0.9 µg/mL (≈ 2 µM)	0.3 µg/mL (≈ 0.667 µM)			0%	0%		
C[C@@H](NC(=O)c1ccc(Cl)cc1N)[C@](O)(Cn1cncn1)c1ccc(F)cc1F	8.9 µg/mL (≈ 21.1 µM)	3.7 µg/mL (≈ 8.77 µM)			20%	0%		
C[C@@H](n1cnc2cc(NN)ccc2c1=O)[C@](O)(Cn1cncn1)c1ccc(F)cc1F	> 80 µg/mL	15 µg/mL (≈ 35.1 µM)						
C[C@@H](n1cnc2cc(C#N)ccc2c1=O)[C@](O)(Cn1cncn1)c1ccc(F)cc1F	3.5 µg/mL (≈ 8.29 µM)	0.8 µg/mL (≈ 1.89 µM)	0%	10%				
C[C@@H](n1cnc2cccc(Cl)c2c1=O)[C@](O)(Cn1cncn1)c1ccc(F)cc1F	71 µg/mL (≈ 164 µM)	3.1 µg/mL (≈ 7.18 µM)	0%	0%				
C[C@@H](n1cnc2cc(Sc3ccccc3)ccc2c1=O)[C@](O)(Cn1cncn1)c1ccc(F)cc1F	2 µg/mL (≈ 3.96 µM)	0.7 µg/mL (≈ 1.38 µM)					0%	0%
C[C@@H](n1cnc2cc(NCc3ccccc3)ccc2c1=O)[C@](O)(Cn1cncn1)c1ccc(F)cc1F	11 µg/mL (≈ 21.9 µM)	1.2 µg/mL (≈ 2.39 µM)					40%	0%
C[C@@H](n1cnc2cc(C(F)(F)F)ccc2c1=O)[C@](O)(Cn1cncn1)c1ccc(F)cc1F	2.2 µg/mL (≈ 4.73 µM)	0.7 µg/mL (≈ 1.5 µM)					100%	60%
C[C@@H](n1cnc2cc(N3CCOCC3)ccc2c1=O)[C@](O)(Cn1cncn1)c1ccc(F)cc1F	35 µg/mL (≈ 72.5 µM)	1.9 µg/mL (≈ 3.94 µM)					20%	0%
Cc1nc2cc(Cl)ccc2c(=O)n1[C@H](C)[C@](O)(Cn1cncn1)c1ccc(F)cc1F	36 µg/mL (≈ 80.7 µM)	6.6 µg/mL (≈ 14.8 µM)						
C[C@@H](n1cnc2cc(C(=N)NS(N)(=O)=O)ccc2c1=O)[C@](O)(Cn1cncn1)c1ccc(F)cc1F	> 80 µg/mL	40 µg/mL (≈ 77.1 µM)					0%	0%
C[C@@H](N1CNc2cc(Cl)ccc2C1=O)[C@](O)(Cn1cncn1)c1ccc(F)cc1F	2.8 µg/mL (≈ 6.45 µM)	0.8 µg/mL (≈ 1.84 µM)			30%	0%		
C[C@@H](n1cnc2ccc(F)cc2c1=O)[C@](O)(Cn1cncn1)c1ccc(F)cc1F	> 80 µg/mL	2.4 µg/mL (≈ 5.78 µM)	0%	0%				
C[C@@H](n1cnc2cc(F)c(F)cc2c1=O)[C@](O)(Cn1cncn1)c1ccc(F)cc1F	70 µg/mL (≈ 162 µM)	1.7 µg/mL (≈ 3.92 µM)	0%	10%				
C[C@@H](n1cnc2cc(N(C)C)c(F)cc2c1=O)[C@](O)(Cn1cncn1)c1ccc(F)cc1F	22 µg/mL (≈ 48 µM)	1.4 µg/mL (≈ 3.05 µM)	0%	0%				
C[C@@H](n1cnc2cc(-n3cncn3)ccc2c1=O)[C@](O)(Cn1cncn1)c1ccc(F)cc1F	80 µg/mL (≈ 172 µM)	6.6 µg/mL (≈ 14.2 µM)					70%	<50%
CCC(CC)n1ncn(-c2ccc(N3CCN(c4ccc5ncn([C@H](C)[C@](O)(Cn6cncn6)c6ccc(F)cc6F)c(=O)c5c4)CC3)cc2)c1=O	28 µg/mL (≈ 39.4 µM)	3.7 µg/mL (≈ 5.21 µM)					0%	0%
C[C@@H](n1cnc2cc(Oc3ccc(Cl)cc3)ccc2c1=O)[C@](O)(Cn1cncn1)c1ccc(F)cc1F	7.1 µg/mL (≈ 13.6 µM)	0.7 µg/mL (≈ 1.34 µM)					100%	80%
C[C@@H](n1cnc2cc(N3CCN(C)CC3)ccc2c1=O)[C@](O)(Cn1cncn1)c1ccc(F)cc1F	> 80 µg/mL	19 µg/mL (≈ 38.3 µM)					20%	0%
C[C@@H](n1cnc2ccc(Br)cc2c1=O)[C@](O)(Cn1cncn1)c1ccc(F)cc1F	45 µg/mL (≈ 94.5 µM)	1.6 µg/mL (≈ 3.36 µM)	0%	100%				
C[C@@H](n1cnc2cc(OCC(F)(F)F)ccc2c1=O)[C@](O)(Cn1cncn1)c1ccc(F)cc1F	15 µg/mL (≈ 30.3 µM)	1 µg/mL (≈ 2.02 µM)					100%	100%
